Publication PMC10431048 (CPT: Pharmacometrics & Systems Pharmacology, 2023)
Where “and” joins values, the source holds several entries; their conditions need not be identical. Identical values can stand only once. Entries after “also recorded” stand apart in the source; their conditions may differ. Like-named read-outs stand apart in the source and are kept apart here.

Legend:
[1] = Population PK model; assay type: in vivo, human
Procedure, shortened: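 Plasma from nine trials (healthy, hepatic-impaired, FSGS; K2EDTA; acetonitrile precipitation; deuterated internal standard) was assayed by LC-MS/MS, 2.00–4000 ng/mL, LLOQ 2 ng/mL; samples below LLOQ were excluded. NONMEM FOCE-I fit: two compartments, lag plus first-order absorption, proportional-plus-additive error, nonlinear Frel above 200 mg, instant CL/F induction after first dose. Covariates: forward p<0.01, backward p<0.001. Bootstrap gave standard errors.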

[2] = assay type: in vivo, human; conditions: for change in steady-state AUC vs base: 800 mg once daily
Procedure, shortened: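 Simulated steady-state exposure (AUC, Cmax, Cmin) at 800 mg/day from the final model for a typical white male FSGS subject: 800-mg tablet, median ALKP and CrCL, no moderate or strong CYP3A4 inhibitor. Continuous covariates were set one at a time to 5th and 95th percentiles, and categorical covariates to alternative categories. Multivariate effects came from post hoc individual estimates stratified by covariate category.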

[3] = mass balance study; ref study 021HVOL16005, data on file; cited from earlier work
[4] = test system: CYP3A; conditions: ref data on file, cited from earlier work
[5] = cited from earlier work
[6] = sparsentan 400 titrating to 800 mg/day vs irbesartan, week 36; cited from earlier work
[7] = mild and moderate hepatic impairment; ref study 021IHFX16009, data on file; cited from earlier work
[8] = log-domain coefficient, vs capsule
[9] = log-domain coefficient, vs white
[10] = ALKP at the 5th and 95th percentile
[11] = CrCL at the 5th and 95th percentile
[12] = covariates other than moderate/strong CYP3A4 inhibitors, steady-state 800 mg

- Vc/F (derived) ([1]; 800 mg dose): 69.5 L
- Vp/F (derived) ([1]; 800 mg dose): 17.0 L
- CL/F (derived) ([1]; 800 mg dose, single dose, reference subject): 5.47 L/h
- Q/F ([1]; 400-mg dose, reference subject): 2.03 L/h
- Vp/F ([1]; 400-mg dose, reference subject): 12.1 L
- Vc/F ([1]; 400-mg dose, reference subject white female, 400-mg capsule): 49.3 L
- effect of co-medications on PK ([1]; acid reducer (including proton pump inhibitors), P-gp inhibitor, or mild CYP3A4 inhibitor): No significant effect
- Induction change in CL ([1]; additional CL at steady-state (CYP3A auto-induction), 400-mg reference subject): 1.23 L/h
- Ka ([1]; capsule (reference)): 0.740 h⁻¹
- half-life ([1]; human, plasma, oral, 800 mg): 9.6 h
- Variance Ka ([1]; interindividual random effect): 0.474
- Variance Vc ([1]; interindividual random effect): 0.234
- Effect on Ka: Crushed tablet [1, 8]: 0.080
- Effect on Ka: Tablet [1, 8]: −0.306
- Effect on Vc: Asian [1, 9]: 0.265
- Effect on Vc: Black or African American [1, 9]: 0.309
- increase of clearance due to CYP3A auto-induction at steady-state ([1]; steady-state vs first dose): 32%
- effect of ALKP on AUC [2, 10]: < 15%
- effect of ALKP on Cmax [2, 10]: < 10%
- impact of CrCL on AUC [2, 11]: < 20%
- impact of CrCL on Cmax [2, 11]: < 10%
- steady-state exposures across race ([2]; FSGS, 800-mg tablet): comparable
- steady-state exposure by age bracket ([2]; FSGS, 800-mg tablet, age 8-17, 18-64, >=65 years): increase
- increase in steady-state Cmax by formulation ([2]; capsule and crushed tablet formulations compared to tablet, 800 mg): less than 10%
- effect of other covariates on AUC [2, 12]: less than 20%
- effect of other covariates on Cmax [2, 12]: less than 20%
- impact of sex and race on steady-state AUC ([2]; female, White, Black, Asian): < 15%
- impact of sex and race on steady-state Cmax ([2]; female, White, Black, Asian): < 15%
- change in steady-state Cmax vs base ([2]; moderate CYP3A4 inhibitor comedication): 16.0%
- change in steady-state AUC vs base ([2]; moderate CYP3A4 inhibitor comedication, FSGS): 31.4% and 31%
- change in steady-state AUC vs base ([2]; strong CYP3A4 inhibitor comedication, FSGS): 191.3% and 191%
SMILES: CCCCC1=NC2(CCCC2)C(=O)N1Cc1ccc(-c2ccccc2S(=O)(=O)Nc2noc(C)c2C)c(COCC)c1 [sparsentan]
- effect of formulation on steady-state AUC ([2]; capsule and crushed tablet compared to tablet): unaffected; also recorded: no overall change
- urinary excretion [3]: 2.18 % of the radioactive dose
- interaction with CYP3A in vitro ([4]; in vitro): competitive inhibitor and inducer
- metabolism [4]: primarily metabolized by CYP3A
- reduction in urinary protein to creatinine ratio (UP/C) ([5]; sparsentan 200, 400, or 800 mg/day vs irbesartan 300 mg/day, 8 weeks): higher reduction
- rates of patients reaching the FSGS partial remission end point (FPRE) ([5]; sparsentan vs irbesartan): higher rates
- FPRE response, interim results [6]: significantly greater
- effect of hepatic impairment on sparsentan exposure [7]: not having a large effect
